Data published in ChEMBL document CHEMBL1139384, “First Cdc7 kinase inhibitors: pyrrolopyridinones as potent and orally active antitumor agents. 2. Lead discovery” (J Med Chem, 2009).
Activity calls are given as the source filed them. The calls are words filed in the database; no cut-off is given here.

How the values were obtained:
[1] = target: Mast/stem cell growth factor receptor Kit (Homo sapiens, UniProt P10721); assay: Inhibition of KIT
[2] = target: Serine/threonine-protein kinase PAK 4 (Homo sapiens, UniProt O96013); assay: Inhibition of PAK4
[3] = target: Mitogen-activated protein kinase 11 (Homo sapiens, UniProt Q15759); assay: Inhibition of P38beta
[4] = target: Proto-oncogene tyrosine-protein kinase receptor Ret (Homo sapiens, UniProt P07949); assay: Inhibition of RET
[5] = target: STE20-like serine/threonine-protein kinase (Homo sapiens, UniProt Q9H2G2); assay: Inhibition of STLK2
[6] = target: Vascular endothelial growth factor receptor 3 (Homo sapiens, UniProt P35916); assay: Inhibition of VEGFR3
Hepatocyte = assay: Metabolic stability in rat hepatocytes assessed as intrinsic clearance at 1 uM; assay type: cell-based; settings: Liver
[7] = Metabolic stability in human hepatocytes expressing CYP3A4 assessed as drug remaining after 1 hr; assay type: ADME, cell-based, Hepatocyte; settings: read-out: Stability
[8] = Cmax in nu/nu mouse at 10 mg/kg, iv administered as single dose; assay type: ADME, organism-based; set-up: dose 10 mg/kg, route intravenous; settings: in vivo
Summary of the method: (§1)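 Single iv or oral dose in 5% dextrose to overnight-fasted animals. Nu/Nu mice: males, 3 per route, saphenous bleeds to 24 h. Han-Wistar rats: males, 3 per route, jugular bleeds to 24 h. Beagle dogs: 2 per sex, iv and po crossover 2 weeks apart, jugular bleeds to 48 h. Plasma by LC/MS/MS; noncompartmental parameters, AUC by linear trapezoid with extrapolation.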

[9] = Clearance in nu/nu mouse at 10 mg/kg, iv administered as single dose; assay type: ADME, organism-based; set-up: dose 10 mg/kg, route intravenous; settings: in vivo; summary of the method: as §1
[10] = Volume of distribution at steady state in nu/nu mouse at 10 mg/kg, iv administered as single dose; assay type: ADME, organism-based; set-up: dose 10 mg/kg, route intravenous; settings: in vivo, read-out: Vdss
Summary of the method: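 Overnight-fasted male Nu/Nu mice got a single 10 mg/kg dose in 5% dextrose, iv or po, three mice per route. Saphenous blood was drawn at 0.083 (iv) or 0.25 (po), 0.5, 1, 6 and 24 h. Plasma was assayed by LC/MS/MS and analysed noncompartmentally. Tmax is the observed peak time, Vss = CL·MRT, and F is the ratio of dose-normalized AUC∞ po/iv.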

[11] = Half life in nu/nu mouse at 10 mg/kg, iv administered as single dose; assay type: ADME, organism-based; set-up: dose 10 mg/kg, route intravenous; settings: in vivo; summary of the method: as §1
[12] = Clearance in Wistar rat at 10 mg/kg, iv administered as single dose; assay type: ADME, organism-based; set-up: dose 10 mg/kg, route intravenous; settings: in vivo; summary of the method: as §1
A2780 [13] = assay: Antiproliferative activity against human A2780 cells after 72 hrs by luciferase based assay; assay type: functional, cell-based; settings: Homo sapiens, A2780, 72 h
[14] = Half life in Wistar rat at 10 mg/kg, iv administered as single dose; assay type: ADME, organism-based; set-up: dose 10 mg/kg, route intravenous; settings: in vivo; summary of the method: as §1
[15] = AUC (0 to infinity) in Beagle dog at 5 mg/kg, iv administered as single dose; assay type: ADME, organism-based, Canis lupus familiaris; set-up: time infinity, dose 5 mg/kg, route intravenous; settings: plasma; summary of the method: as §1
[16] = Volume of distribution at steady state in Beagle dog at 5 mg/kg, iv administered as single dose; assay type: ADME, organism-based, Canis lupus familiaris; set-up: dose 5 mg/kg, route intravenous; settings: in vivo, read-out: Vdss
Summary of the method: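 Overnight-fasted Beagle dogs, 2 per sex, in a crossover design: 5 mg/kg iv and 10 mg/kg po, two weeks apart, in 5% dextrose. Jugular blood was drawn up to 48 h, and urine was collected over 0–8, 8–24 and 24–48 h. Samples were assayed by LC/MS/MS and analysed noncompartmentally.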

[17] = Half life in Beagle dog at 10 mg/kg, po administered as single dose; assay type: ADME, organism-based, Canis lupus familiaris; set-up: dose 10 mg/kg, route oral; settings: in vivo; summary of the method: as §1
MCF7 = assay: Antiproliferative activity against human MCF7 cells after 72 hrs by luciferase based assay; assay type: functional, cell-based; settings: MCF7, 72 h
[18] = Antiproliferative activity against human […] cells after 72 hrs by luciferase based assay; assay type: functional, cell-based
Summary of the method: (§2)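 Cells seeded at 2500–5000/well in complete medium (RPMI1640, McCoy's or DMEM with 10% FCS, by line); compound added after 24 h, 72 h at 37 °C, 5% CO2.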

L-363 = assay: Antiproliferative activity against human L363 cells after 72 hrs by luciferase based assay; assay type: functional, cell-based; settings: L-363, 72 h; summary of the method: as §2
[19] = Antiproliferative activity against human SW403 cells after 72 hrs by luciferase based assay; assay type: functional, cell-based; settings: SW-403, 72 h; summary of the method: as §2
HeLa [20] = assay: Inhibition of DNA synthesis in human HeLa cells at 3 uM assessed as bromodeoxyuridine incorporation after 6 hrs; assay type: functional; set-up: scale not given: the % may be the effect or the level left
Summary of the method: (§3)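 Logarithmically growing HeLa cells exposed to 3 µM for set times, labelled with 50 µM BrdU, fixed in 70% ethanol. DNA content by propidium iodide with RNase A, 30 min at 37 °C; BrdU by FITC anti-BrdU after 2N HCl denaturation; percent positive cells by FACS.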

HeLa [21] = assay: Cell cycle arrest in human HeLa cells assessed as accumulation at G1/S phase at 3 uM by fluorescence activated cell sorting; assay type: functional, cell-based; summary of the method: as §3
HeLa [22] = assay: Cell cycle arrest in human HeLa cells assessed as accumulation at S phase at 3 uM by fluorescence activated cell sorting; assay type: functional, cell-based; summary of the method: as §3
[23] = target: T1, Cell division cycle 7-related protein kinase (Homo sapiens, UniProt O00311); assay: Inhibition of human Cdc7 in human A2780 cells assessed as inhibition of Ser53 phosphorylation of Mcm2 protein after 4 hrs; assay type: cell-based
Summary of the method: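 A2780 cells exposed for 4 h to a range of concentrations, then lysed in 50 mmol/L Tris-HCl pH 6.8, 1% SDS, 1 mmol/L DTT and sonicated 10 s. 15 µg protein per lane ([…]) was taken for Western blot with phospho-specific antibodies to MCM2 Ser40 and Ser53.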

[24] = target: T1, Cell division cycle 7-related protein kinase; assay: Inhibition of human Cdc7 in human A2780 cells assessed as inhibition of Ser40 phosphorylation of Mcm2 protein at 3 uM up to 24 hrs; assay type: cell-based
Summary of the method: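 Time course in A2780 cells held at 3 µM for up to 24 h. Extracts were made in 50 mmol/L Tris-HCl pH 6.8, 1% SDS, 1 mmol/L DTT with 10 s sonication, loaded at 15 µg per lane, and immunoblotted with antiphosphopeptide antibodies to MCM2 Ser40 and Ser53. Cleaved caspase 3 was also probed.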

A2780 [25] = assay: Induction of apoptosis in human A2780 cells assessed as caspase 3 activation at 3 uM up to 24 hrs; assay type: functional, cell-based
Summary of the method: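 A2780 cells held at 3 µM for up to 24 h; extracts in Tris-HCl pH 6.8 with 1% SDS and DTT, 15 µg protein per lane; cleaved caspase 3 detected by Western blot.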

[26] = target: Cyclin-dependent kinase 2 (Homo sapiens, UniProt P24941); assay: Inhibition of Cdk2A
[27] = target: ALK tyrosine kinase receptor (Homo sapiens, UniProt Q9UM73); assay: Inhibition of ALK
[28] = target: Cyclin-dependent kinase 4 (Homo sapiens, UniProt P11802); assay: Inhibition of CDK4
[29] = target: Serine/threonine-protein kinase PLK1 (Homo sapiens, UniProt P53350)
Rattus norvegicus [30] = assay: AUC (0 to infinity) in Wistar rat at 20 mg/kg, po administered as single dose; settings: in vivo
Rattus norvegicus [31] = assay: Oral bioavailability in Wistar rat at 20 mg/kg, po administered as single dose; settings: in vivo

T1 sequence (O00311 whole entry, looked up): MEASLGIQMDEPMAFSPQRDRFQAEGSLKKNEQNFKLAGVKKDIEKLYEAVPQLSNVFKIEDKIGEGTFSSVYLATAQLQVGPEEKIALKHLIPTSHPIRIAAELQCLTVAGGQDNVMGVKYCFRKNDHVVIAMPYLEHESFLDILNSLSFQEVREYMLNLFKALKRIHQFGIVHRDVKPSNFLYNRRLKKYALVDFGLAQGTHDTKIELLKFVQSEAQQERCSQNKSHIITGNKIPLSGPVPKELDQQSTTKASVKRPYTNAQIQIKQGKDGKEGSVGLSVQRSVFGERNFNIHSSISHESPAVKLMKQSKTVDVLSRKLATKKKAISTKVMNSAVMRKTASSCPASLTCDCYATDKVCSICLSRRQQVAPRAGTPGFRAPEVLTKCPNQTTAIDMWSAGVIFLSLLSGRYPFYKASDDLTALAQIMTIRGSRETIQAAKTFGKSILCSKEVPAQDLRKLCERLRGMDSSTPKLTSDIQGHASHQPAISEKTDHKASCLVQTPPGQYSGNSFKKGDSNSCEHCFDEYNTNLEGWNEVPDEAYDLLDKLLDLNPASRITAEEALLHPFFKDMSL
Sequence of Mast/stem cell growth factor receptor Kit (P10721 whole entry): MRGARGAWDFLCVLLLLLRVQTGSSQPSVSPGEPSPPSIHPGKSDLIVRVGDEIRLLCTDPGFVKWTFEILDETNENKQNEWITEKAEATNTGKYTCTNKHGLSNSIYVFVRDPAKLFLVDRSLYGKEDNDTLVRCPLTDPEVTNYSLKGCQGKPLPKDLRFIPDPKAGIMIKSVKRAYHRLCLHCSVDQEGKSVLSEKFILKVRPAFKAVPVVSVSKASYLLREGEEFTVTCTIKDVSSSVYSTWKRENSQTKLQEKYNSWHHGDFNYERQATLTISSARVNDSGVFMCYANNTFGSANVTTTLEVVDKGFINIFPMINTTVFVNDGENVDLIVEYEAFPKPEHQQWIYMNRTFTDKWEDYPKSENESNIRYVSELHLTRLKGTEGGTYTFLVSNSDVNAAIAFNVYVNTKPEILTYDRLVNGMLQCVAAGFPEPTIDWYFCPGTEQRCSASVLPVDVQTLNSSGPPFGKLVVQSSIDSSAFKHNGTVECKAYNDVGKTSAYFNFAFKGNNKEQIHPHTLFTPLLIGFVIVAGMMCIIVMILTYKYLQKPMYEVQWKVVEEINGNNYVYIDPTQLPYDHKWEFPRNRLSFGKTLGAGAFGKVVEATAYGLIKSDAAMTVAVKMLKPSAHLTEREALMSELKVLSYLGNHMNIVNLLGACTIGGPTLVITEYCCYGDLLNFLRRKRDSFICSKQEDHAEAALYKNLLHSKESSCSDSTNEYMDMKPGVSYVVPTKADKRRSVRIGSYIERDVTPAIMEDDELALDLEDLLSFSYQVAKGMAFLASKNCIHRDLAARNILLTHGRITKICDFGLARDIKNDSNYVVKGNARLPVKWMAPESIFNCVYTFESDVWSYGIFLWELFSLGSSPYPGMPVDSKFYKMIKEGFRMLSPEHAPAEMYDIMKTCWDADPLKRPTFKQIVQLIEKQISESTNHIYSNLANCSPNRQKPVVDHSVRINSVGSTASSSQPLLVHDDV
Sequence of Cyclin-dependent kinase 4 (P11802 whole entry): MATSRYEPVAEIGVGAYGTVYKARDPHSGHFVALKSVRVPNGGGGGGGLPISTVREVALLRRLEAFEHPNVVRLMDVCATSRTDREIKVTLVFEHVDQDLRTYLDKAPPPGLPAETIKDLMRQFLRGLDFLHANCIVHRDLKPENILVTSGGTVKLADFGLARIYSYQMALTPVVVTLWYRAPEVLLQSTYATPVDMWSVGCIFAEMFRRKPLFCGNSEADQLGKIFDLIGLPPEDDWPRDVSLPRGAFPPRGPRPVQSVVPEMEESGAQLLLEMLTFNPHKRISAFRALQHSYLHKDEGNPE
Sequence of Mitogen-activated protein kinase 11 (Q15759 whole entry): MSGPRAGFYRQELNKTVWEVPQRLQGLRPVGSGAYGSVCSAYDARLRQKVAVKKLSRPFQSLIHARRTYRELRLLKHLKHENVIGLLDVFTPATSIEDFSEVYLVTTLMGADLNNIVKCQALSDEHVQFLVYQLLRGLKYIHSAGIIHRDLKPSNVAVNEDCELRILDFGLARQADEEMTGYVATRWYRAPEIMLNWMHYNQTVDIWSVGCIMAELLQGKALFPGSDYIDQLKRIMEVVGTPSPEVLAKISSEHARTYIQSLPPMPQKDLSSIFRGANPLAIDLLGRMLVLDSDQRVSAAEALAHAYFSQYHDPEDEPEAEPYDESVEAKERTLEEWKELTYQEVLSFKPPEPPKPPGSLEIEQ
Sequence of Vascular endothelial growth factor receptor 3 (P35916 whole entry): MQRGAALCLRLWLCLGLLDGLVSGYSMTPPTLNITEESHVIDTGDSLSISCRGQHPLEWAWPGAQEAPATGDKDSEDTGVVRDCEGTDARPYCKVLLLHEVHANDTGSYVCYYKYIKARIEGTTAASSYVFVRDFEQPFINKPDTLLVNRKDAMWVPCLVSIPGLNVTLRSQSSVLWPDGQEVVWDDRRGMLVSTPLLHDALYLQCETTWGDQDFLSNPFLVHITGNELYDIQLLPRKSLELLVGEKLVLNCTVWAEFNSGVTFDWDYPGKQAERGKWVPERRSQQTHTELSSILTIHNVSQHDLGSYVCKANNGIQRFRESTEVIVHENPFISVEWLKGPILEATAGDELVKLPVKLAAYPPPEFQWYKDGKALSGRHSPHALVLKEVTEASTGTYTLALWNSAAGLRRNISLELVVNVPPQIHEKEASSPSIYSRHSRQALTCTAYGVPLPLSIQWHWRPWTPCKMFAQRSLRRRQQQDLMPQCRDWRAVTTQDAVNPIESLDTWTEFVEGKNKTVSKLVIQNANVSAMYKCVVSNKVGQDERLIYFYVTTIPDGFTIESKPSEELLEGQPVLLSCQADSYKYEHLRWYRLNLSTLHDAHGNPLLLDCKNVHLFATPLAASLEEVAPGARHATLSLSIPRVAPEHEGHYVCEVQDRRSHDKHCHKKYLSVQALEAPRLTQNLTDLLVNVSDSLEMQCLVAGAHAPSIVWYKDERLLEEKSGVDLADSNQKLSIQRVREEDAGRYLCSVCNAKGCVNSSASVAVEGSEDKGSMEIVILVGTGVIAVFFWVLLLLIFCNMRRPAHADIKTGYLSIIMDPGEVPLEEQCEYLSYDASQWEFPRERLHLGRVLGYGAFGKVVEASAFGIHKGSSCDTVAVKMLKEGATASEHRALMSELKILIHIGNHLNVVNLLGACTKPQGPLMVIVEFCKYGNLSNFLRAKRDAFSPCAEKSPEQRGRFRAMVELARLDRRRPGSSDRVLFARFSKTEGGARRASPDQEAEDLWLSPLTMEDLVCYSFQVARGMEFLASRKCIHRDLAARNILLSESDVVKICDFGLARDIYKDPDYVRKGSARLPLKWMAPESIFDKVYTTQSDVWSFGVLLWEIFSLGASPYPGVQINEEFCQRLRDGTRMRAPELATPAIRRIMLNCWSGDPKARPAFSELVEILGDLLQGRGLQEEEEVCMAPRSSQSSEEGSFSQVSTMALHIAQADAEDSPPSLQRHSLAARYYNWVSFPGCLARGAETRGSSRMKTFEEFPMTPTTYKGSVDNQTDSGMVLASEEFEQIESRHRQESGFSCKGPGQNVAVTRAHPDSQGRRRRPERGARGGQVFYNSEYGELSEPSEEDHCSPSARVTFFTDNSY
Sequence of STE20-like serine/threonine-protein kinase (Q9H2G2 whole entry): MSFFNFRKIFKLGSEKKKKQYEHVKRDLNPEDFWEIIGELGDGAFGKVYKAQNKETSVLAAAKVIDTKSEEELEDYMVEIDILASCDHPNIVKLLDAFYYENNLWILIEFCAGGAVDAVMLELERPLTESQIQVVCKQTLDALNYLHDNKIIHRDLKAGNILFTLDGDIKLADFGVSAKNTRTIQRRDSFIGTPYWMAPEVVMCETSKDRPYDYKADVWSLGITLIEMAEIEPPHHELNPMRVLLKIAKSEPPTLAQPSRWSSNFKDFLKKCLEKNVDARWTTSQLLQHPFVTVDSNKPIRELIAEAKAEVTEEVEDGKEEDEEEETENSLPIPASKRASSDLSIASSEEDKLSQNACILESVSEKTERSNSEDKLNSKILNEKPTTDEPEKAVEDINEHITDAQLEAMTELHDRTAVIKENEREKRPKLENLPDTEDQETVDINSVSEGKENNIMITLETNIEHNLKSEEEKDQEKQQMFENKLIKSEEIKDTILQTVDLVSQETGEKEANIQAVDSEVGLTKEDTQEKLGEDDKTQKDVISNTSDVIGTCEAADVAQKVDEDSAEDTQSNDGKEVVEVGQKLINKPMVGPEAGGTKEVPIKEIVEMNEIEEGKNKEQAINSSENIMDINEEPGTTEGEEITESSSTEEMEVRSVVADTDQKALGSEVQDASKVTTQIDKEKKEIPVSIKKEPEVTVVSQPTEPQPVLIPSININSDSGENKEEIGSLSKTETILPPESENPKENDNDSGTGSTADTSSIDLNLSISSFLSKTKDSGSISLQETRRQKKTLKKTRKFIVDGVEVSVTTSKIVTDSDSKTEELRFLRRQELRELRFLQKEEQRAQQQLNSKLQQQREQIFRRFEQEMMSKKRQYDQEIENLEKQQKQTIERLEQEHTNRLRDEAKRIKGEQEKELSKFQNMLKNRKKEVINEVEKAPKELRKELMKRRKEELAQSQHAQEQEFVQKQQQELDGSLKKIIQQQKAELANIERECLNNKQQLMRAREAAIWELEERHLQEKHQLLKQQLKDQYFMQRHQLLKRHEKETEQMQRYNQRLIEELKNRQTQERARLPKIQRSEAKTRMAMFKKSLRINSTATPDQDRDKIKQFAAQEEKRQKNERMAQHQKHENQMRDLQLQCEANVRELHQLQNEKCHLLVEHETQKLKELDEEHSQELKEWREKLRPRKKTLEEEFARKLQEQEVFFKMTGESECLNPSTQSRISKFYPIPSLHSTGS

Nc1nccc(-c2cc3c([nH]2)[C@@H](CCF)CNC3=O)n1
IC50 [1]: > 4000 nM | IC50 [2]: > 4000 nM | IC50 [3]: > 4000 nM | IC50 [4]: > 4000 nM | IC50 [5]: > 4000 nM | IC50 [6]: > 4000 nM | CL (mL.min-1.kg-1) (Hepatocyte): 5 | remaining at 1 h [7]: 95% | Cmax [8]: 20.3 µM | clearance [9]: 61.7 mL/min/kg | Vd [10]: 2.6 L/kg | half-life [11]: 1 h | clearance [12]: 30 mL/min/kg | IC50 (A2780 [13]): 500 nM | half-life [14]: 1.3 h | AUC(0-inf) [15]: 6.3 µM·h | Vd [16]: 2.1 L/kg | half-life [17]: 1.2 h | IC50 (MCF7): 1100 nM | IC50 [18]: 400 nM | IC50 (L-363): 1300 nM | IC50 [19]: 600 nM | Activity (HeLa [20]): 16% | Activity (HeLa [21]): Active | Activity (HeLa [22]): Active | MED [23]: 0.6 µM | Activity [24]: Active | Activity (A2780 [25]): Active | IC50 [26]: 138 nM | IC50 [27]: > 4000 nM | IC50 [28]: > 4000 nM | IC50 [29]: 574 nM | AUC (Rattus norvegicus [30]): 18.9 µM·h | F (Rattus norvegicus [31]): 33%
